S100A4 inh HTS: blocks human S100A4 binding to myosin IIA peptide. S100A4/TAMRA-MyoIIA peptide fluorescence polarization. inhibition, % at 10.7 µM. actives 0.14% (n = 360,000). AID 652163;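 active means mean inhibition of at least 70% across replicates, with every replicate also reaching that level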
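Test system: S100A4 monomer protein; Medium: HEPES pH 7.2 with CaCl2, KCl, NaCl, DTT, Triton; Probe or stimulus: TAMRA-labelled myosin IIA heavy-chain peptide probe, 5 nM; Doses: one dose per compound; Times: polarization read 5 min after assay mix addition, stable 5–60 min; Benchmarks: neutral control DMSO, positive control TFP.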
RAD52 inh: inhibitors of human RAD52 DNA annealing. inhibition, % at 18.7 µM. actives 0.46% (n = 360,000). P43351. recombinant RAD52 DNA annealing, FRET fluorescence;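 active means every replicate showing at least 50% inhibition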
MLL AF4-AF9 inh: blocks AF4 peptide binding to human AF9 | P42568 | AlphaScreen, biotin-AF4 peptide binding to FLAG-AF9 | inhibition, % at 10 µM | actives 0.47% (n = 350,000);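 active means every replicate reaching a set inhibition limit, whatever the replicate mean, cut at about 25% in these data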;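 further: 0% = plate neutral control median and 100% = total signal loss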
Target sequence (P42568 whole entry, looked up): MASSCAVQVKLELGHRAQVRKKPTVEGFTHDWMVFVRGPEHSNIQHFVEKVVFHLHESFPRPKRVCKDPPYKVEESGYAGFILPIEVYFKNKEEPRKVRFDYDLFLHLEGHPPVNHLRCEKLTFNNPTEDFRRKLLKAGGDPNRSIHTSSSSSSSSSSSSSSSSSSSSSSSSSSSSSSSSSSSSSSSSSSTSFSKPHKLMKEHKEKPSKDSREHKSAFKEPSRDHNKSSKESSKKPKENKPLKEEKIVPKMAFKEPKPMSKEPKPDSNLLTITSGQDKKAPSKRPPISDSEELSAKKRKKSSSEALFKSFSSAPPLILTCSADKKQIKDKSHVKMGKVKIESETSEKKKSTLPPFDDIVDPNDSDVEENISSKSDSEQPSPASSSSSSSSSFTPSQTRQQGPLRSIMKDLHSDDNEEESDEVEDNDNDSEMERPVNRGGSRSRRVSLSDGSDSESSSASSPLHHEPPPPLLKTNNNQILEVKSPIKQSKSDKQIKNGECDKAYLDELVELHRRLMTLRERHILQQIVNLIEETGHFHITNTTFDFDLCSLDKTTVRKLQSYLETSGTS
INS-1E GSIS act: GLuc luminescence reporter in INS-1E cells, primary screen for activators of glucose-dependent secretion of insulin. INS-1E GLuc reporter insulin secretion, 2-3 h. activation, % at 16.6 µM. actives 0.61% (n = 370,000);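 active means lowest replicate activation of at least 40%, so every replicate reaches that level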;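 further: 0% = median of neutral control wells and 100% = median of IBMX positive control wells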
RAD54 inh: blocks human RAD54 Holliday junction branch migration | inhibition, % at 10.4 µM | actives 0.14% (n = 360,000) | FAM/BHQ fluorescence | Q92698;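 active means mean normalized replicate activity at least 40 and at least half of replicates scoring 40 or more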;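 further: 0% = median of neutral control wells and 100% = median of positive control wells; inhibitors cause a drop in the FAM fluorescence signal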
An asterisk follows results filed as active; . = not tested or not shown. Compounds with a hit are over-represented: about 1.3% of the library has one in this group of screens.

SMILES	S100A4 inh HTS	RAD52 inh	MLL AF4-AF9 inh	INS-1E GSIS act	RAD54 inh
Cc1noc(C)c1NC(=O)N(C)C[C@@H]1OCc2ccccc2-c2ccccc2C(=O)N([C@H](C)CO)C[C@H]1C	4	-4	-2	-3	1
O=C(Nc1ccc([N+](=O)[O-])cc1)Nc1ccc(OC(F)F)c(Cl)c1	.	.	.	174*	.
CCOC(=O)c1c(CS(=O)(=O)c2ccccc2)n(C)c2cc(Br)c(O)cc12	-1	11	0	.	-8
O=C(C[C@@H]1CC[C@H]2NC[C@@H](O)COC[C@@H]2O1)Nc1ccccc1	19	-4	-1	9	1
C[C@H]1CN([C@@H](C)CO)C(=O)c2cc(NS(=O)(=O)c3cn(C)cn3)ccc2O[C@H]1CN(C)S(=O)(=O)c1ccc(Cl)cc1	2	3	-3	17	11
COc1ccc(/C=N/NC(=O)CN(C2=NS(=O)(=O)c3ccccc32)c2ccccc2)cc1OC	.	.	.	60*	.
C[C@@H](NC(=O)C[C@@H]1C[C@@H]2c3cc(NC(=O)Nc4ccccc4F)ccc3O[C@@H]2[C@@H](CO)O1)c1ccccc1	4	-17	-1	105*	5
C[C@@H]1CN([C@H](C)CO)C(=O)c2cccc(NC(=O)C3CCCCC3)c2O[C@@H]1CN(C)C(=O)Nc1cccc2ccccc12	-5	16	0	-8	-4
COc1ccc(C2=Nn3c(nnc3-c3ccccc3F)SC2)cc1OCC1CC1	0	-12	2	79*	12
CCOCCCNC(=O)Cn1nc(-c2ccccc2)ccc1=O	-9	0	51*	-3	1
CCS(=O)(=O)c1ncc(Cl)c(C(=O)Nc2ccc(C)cc2)n1	-3	-6	1	63*	6
O=C(NCCNC1CCCCC1)c1ccco1	33	-18	-1	13	0
O=C1c2ccccc2C(=O)c2c1cccc2N(CCO)CCO	-7	-52	28*	6	12
CCOc1ccc2c(c1)C(NC(C)=O)C(=O)N2CCN1CCOCC1 (centres undefined)	-6	22	25*	1	-31
O=[N+]([O-])c1cccc(COc2ccccc2CN2CCCCC2)c1	0	2	0	56*	16
O=C(C[C@H]1CC[C@@H]2[C@H](COC[C@@H](O)CN2Cc2cccc(Cl)c2)O1)NCC1CCCCC1	.	.	.	-10	-2
Cc1[nH]c2ccccc2c1CC#N	-2	3	3	12	5
O=C(C[C@@H]1C=C[C@H](NC(=O)C2CCOCC2)[C@@H](CO)O1)NCCc1cscn1	-6	-17	-2	4	-2
c1ccc(Oc2ccc(-c3cc(NCCc4cccnc4)n4nccc4n3)cc2)cc1	16	-20	-10	31	-13
CN1c2ccc(C3=CCCCC3)cc2[C@H]2[C@H](CCN2C(=O)C2CC2)[C@@H]1CO	14	-64	69*	.	.
C[C@@H]1CN([C@@H](C)CO)C(=O)c2cccc(NC(=O)Nc3cccc4ccccc34)c2O[C@H]1CN(C)C(=O)Nc1ccccc1	105*	21	0	-4	-26
FC(F)(F)c1ccccc1/C=N/N1CCN(Cc2ccccc2)CC1	-5	-15	12	37	-19
O=[N+]([O-])c1cc(S(=O)(=O)N2CCCC2)ccc1N/N=C/c1cccs1	.	.	.	48*	-11
CCOc1ccc(CNc2ccc3c(c2)ncn3C(C)(C)C)cc1	-8	-4	13	-3	0
COc1cc(C(=O)Nc2cc(C(F)(F)F)ccc2N2CCOCC2)ccc1OCC(=O)N1CCOCC1	18	-3	-3	50*	.
SMILES	S100A4 inh HTS	RAD52 inh	MLL AF4-AF9 inh	INS-1E GSIS act	RAD54 inh
CC1(C)N=C(c2ccccc2)C(c2ccccc2)=N1	2	-18	0	41*	4
COc1ccc(CNC(=O)CCn2c(=O)oc3ccccc32)c(OC)c1	2	-14	-2	58*	2
C[C@@H]1CN([C@H](C)CO)C(=O)c2cc(N(C)C)ccc2O[C@@H]1CN(C)Cc1ccc(Oc2ccccc2)cc1	22	17	52*	-31	4
Cc1[nH]ccc(=O)c1OCc1ccccc1	.	.	.	.	-13
C[C@H](CO)N1C[C@H](C)[C@@H](CN(C)S(=O)(=O)c2ccc(F)cc2)Oc2ccc(NC(=O)Nc3cccc4ccccc34)cc2C1=O	-9	-11	4	1	-11
COc1ccc2c(c1)CCc1c(C(=O)Nc3cc(C)n(Cc4ccc(Cl)cc4)n3)noc1-2	.	.	.	47*	-9
CN(C)c1ccc2c(c1)[C@H]1C[C@H](CC(=O)NCCN3CCCCC3)O[C@H](CO)[C@H]1O2	-3	56*	18	11	38
CC(C)NC(=O)N(C)C[C@@H]1Oc2ccc(NC(=O)Cc3cn(C)c4ccccc34)cc2CC(=O)N([C@@H](C)CO)C[C@@H]1C	11	-12	-1	2	-6
COc1ccc(NC(=O)N(C)C[C@@H]2Oc3cc(-c4ccncc4)ccc3S(=O)(=O)N([C@H](C)CO)C[C@H]2C)cc1	-3	6	-2	13	3
COC(=O)c1cnn2c(C(F)(F)F)cc(-c3ccccc3)nc12	.	.	.	.	-4
Cc1ccc2nc(SCC(=O)NCc3ccco3)c(C#N)cc2c1	.	.	.	.	-3
O=C(C[C@@H]1C[C@H]2c3cc(NC(=O)NC4CCCC4)ccc3O[C@H]2[C@H](CO)O1)NCCc1ccccc1	111*	-13	1	20	4
C[C@H](CO)N1C[C@H](C)[C@@H](CN(C)C(=O)Nc2ccc(F)cc2)OCCCC[C@H](C)Oc2ccc(NC(=O)Nc3ccc4c(c3)OCO4)cc2C1=O	-35	7	49*	25	0
COc1ccc(-c2cc3ccccc3oc2=O)cc1NC(=O)c1ccc(Br)o1	.	.	.	.	8
CC(C)c1nc2oc3c(NCc4cccnc4)ncnc3c2c2c1CCC2	.	.	.	.	-4
COc1ccc(S(=O)(=O)Nc2ccc3c(c2)C(=O)N([C@@H](C)CO)C[C@@H](C)[C@@H](CN(C)Cc2ccc4c(c2)OCO4)O3)cc1	-3	2	2	-8	-9
CCCCOC(=O)c1cc(-c2ccc(/C=N/n3cnnc3)o2)ccc1Cl	.	.	.	58*	3
Cc1c(Cc2ccc3c(c2)OCO3)sc(NC(=O)c2ccc3ccccc3c2)c1C(N)=O	3	-3	-5	.	-14
CCOc1cccc(C(=O)Nc2ccc(NC(=O)c3cc4ccccc4o3)c(OC)c2)c1	4	-2	0	12	3
CN1C(=O)c2cc(NC(=O)C3CCCC3)ccc2OC[C@@H]2O[C@@H](CC(=O)NCc3ccccc3F)CC[C@H]21	-4	2	1	-11	.
C[C@@H]1CN([C@@H](C)CO)C(=O)c2cc(NC(=O)C3CCCCC3)ccc2O[C@@H](C)CCCCO[C@@H]1CN(C)C(=O)Nc1ccc(C(F)(F)F)cc1	-10	60*	-1	11	0
O=C(C[C@H]1CC[C@@H](NC(=O)Nc2cccc(F)c2)[C@H](CO)O1)NCC1CCCCC1	1	20	0	.	0
Cc1nn(-c2ccccc2)c(N2CCCC2)c1/C=N/NC(=S)Nc1ccccc1C(F)(F)F	-9	-12	-18	.	.
CC(=O)Nc1c(-c2ccccc2)nc2ncccn12	-10	-8	48*	-5	-1
CCCNC(=O)Nc1ccc2c(c1)OC[C@@H](C)N(CCC(F)(F)F)C[C@H](C)[C@H](OC)CN(C)C2=O	6	-16	-1	-9	-1
